Activity calls are given as the source filed them. The rule behind the calls is not given here.
How the values were obtained:
[1] = test system: Oryctolagus cuniculus; assay: Percentage change of IOP in rabbits after 8 hr administration (2.5%) of compound; assay type: functional
Summary of the method: (§1)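 Rabbits received 1% or 2.5% drug solution in pH 7.4 buffer or saline in both eyes, at least four per group. A control group of at least three rabbits received carrier only. IOP was read by pneumatonometer in unrestrained, unanesthetized animals after one drop of 0.5% propacaine diluted 1:2 with saline. Readings were taken at 30 and 60 min and at 2–8 h. Values are mean ± SE, with significance by Student's t test.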

[2] = test system: Oryctolagus cuniculus; assay: Concentration of propranolone oxime in aqueous humor of rabbit after 120 min administration of compound; N/A= no oxime can be present after administration of propranolone hydrochloride; assay type: functional, organism-based; conditions: Aqueous humor of eyeball
Summary of the method: (§2)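 Adult male New Zealand albino rabbits (2.5–3.5 kg), at least four per time point. 100 µL of a 1% solution in saline was instilled topically into both eyes. Animals were killed at 30, 60 or 120 min. Cornea and iris-ciliary body were homogenized in methanol to 10% homogenates and deproteinized by centrifugation. Aqueous humor was analysed undiluted. HPLC was calibrated against spiked control-rabbit tissue. Values are mean ± SE, µg/g.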

[3] = test system: Oryctolagus cuniculus; assay: Effect on IOP of rabbits 2 hr after administration (1%); assay type: functional
Summary of the method: (§3)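 IOP was read by pneumatonometer in unrestrained, unanesthetized rabbits after local propacaine drops. Drug was given as a 1% or 2.5% solution in pH 7.4 buffer or saline to both eyes, at least four rabbits per group; controls (at least three) received carrier only. Readings were taken at 30 and 60 min and at 2, 3, 4, 6 and 8 h. Values are mean ± SE; Student's t test.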

[4] = test system: Oryctolagus cuniculus; assay: Effect on IOP of rabbits 4 hr after administration (1%); assay type: functional; summary of the method: as §3
[5] = test system: Oryctolagus cuniculus; assay: Percentage change of IOP in rabbits after 2 hr administration (1%) of compound; assay type: functional; summary of the method: as §3
[6] = test system: Oryctolagus cuniculus; assay: Effect on IOP of rabbits 4 hr after administration (2.5%); assay type: functional; summary of the method: as §3
[7] = test system: Oryctolagus cuniculus; assay: Concentration in iris-ciliary body of rabbit after 30 min administration of compound; assay type: functional, organism-based; summary of the method: as §2
[8] = test system: Oryctolagus cuniculus; assay: Percentage change of IOP in rabbits after 0 min administration (2.5%) of compound; assay type: functional; summary of the method: as §3
[9] = test system: Oryctolagus cuniculus; assay: Effect on IOP of rabbits 0 min after administration (2.5%); assay type: functional; summary of the method: as §3
[10] = test system: Oryctolagus cuniculus; assay: Concentration of propranolone oxime in iris-ciliary body of rabbit after 30 min administration of compound; N/A= no oxime can be present after administration of propranolone hydrochloride; assay type: functional, organism-based; summary of the method: as §2
[11] = test system: Oryctolagus cuniculus; assay: Percentage change of IOP in rabbits after 30 min administration (1%) of compound; assay type: functional; summary of the method: as §1
[12] = test system: Oryctolagus cuniculus; assay: Percentage change of IOP in rabbits after 2 hr administration (2.5%) of compound; assay type: functional; summary of the method: as §3
[13] = test system: Oryctolagus cuniculus; assay: Concentration of propranolone oxime in cornea of rabbit after 120 min administration of compound; N/A= no oxime can be present after administration of propranolone hydrochloride; assay type: functional, organism-based; summary of the method: as §2
[14] = test system: Oryctolagus cuniculus; assay: Concentration of propranolone oxime in iris-ciliary body of rabbit after 120 min administration of compound; N/A= no oxime can be present after administration of propranolone hydrochloride; assay type: functional, organism-based; summary of the method: as §2
[15] = test system: Oryctolagus cuniculus; assay: Concentration in cornea of rabbit after 60 min administration of compound; assay type: functional, organism-based; summary of the method: as §2
[16] = test system: Oryctolagus cuniculus; assay: Percentage change of IOP in rabbits after 30 min administration (2.5%) of compound; assay type: functional; summary of the method: as §1
[17] = test system: Oryctolagus cuniculus; assay: Concentration in aqueous humor of rabbit after 60 min administration of compound; assay type: functional, organism-based; conditions: Aqueous humor of eyeball; summary of the method: as §2
[18] = test system: Oryctolagus cuniculus; assay: Percentage change of IOP in rabbits after 60 min administration (1%) of compound; assay type: functional; summary of the method: as §1
[19] = test system: Oryctolagus cuniculus; assay: Percentage change of IOP in rabbits after 3h administration (2.5%) of compound; assay type: functional; summary of the method: as §1
[20] = test system: Oryctolagus cuniculus; assay: Effect on IOP of rabbits 6 hr min after administration (2.5%); assay type: functional; summary of the method: as §3
[21] = test system: Oryctolagus cuniculus; assay: Percentage change of IOP in rabbits after 4 hr administration (1%) of compound; assay type: functional; summary of the method: as §1
[22] = test system: Oryctolagus cuniculus; assay: Percentage change of IOP in rabbits after 3h administration (1%) of compound; assay type: functional; summary of the method: as §1
[23] = test system: Oryctolagus cuniculus; assay: Percentage change of IOP in rabbits after 8 hr administration (1%) of compound; assay type: functional; summary of the method: as §1
[24] = test system: Oryctolagus cuniculus; assay: Concentration of propranolone oxime in aqueous humor of rabbit after 30 min administration of compound; N/A= no oxime can be present after administration of propranolone hydrochloride; assay type: functional, organism-based; conditions: Aqueous humor of eyeball; summary of the method: as §2
[25] = test system: Oryctolagus cuniculus; assay: Effect on IOP of rabbits 3h after administration (2.5%); assay type: functional; summary of the method: as §3
[26] = test system: Oryctolagus cuniculus; assay: Percentage change of IOP in rabbits after 6 hr administration (1%) of compound; assay type: functional; summary of the method: as §1
[27] = test system: Oryctolagus cuniculus; assay: Effect on IOP of rabbits 6 hr min after administration (1%); assay type: functional; summary of the method: as §3
[28] = test system: Oryctolagus cuniculus; assay: Effect on IOP of rabbits 60 mins after administration (2.5%); assay type: functional; summary of the method: as §3
[29] = test system: Oryctolagus cuniculus; assay: Percentage change of IOP in rabbits after 6 hr administration (2.5%) of compound; assay type: functional; summary of the method: as §1
[30] = test system: Oryctolagus cuniculus; assay: Concentration in aqueous humor of rabbit after 30 min administration of compound; assay type: functional, organism-based; conditions: Aqueous humor of eyeball; summary of the method: as §2
[31] = test system: Oryctolagus cuniculus; assay: Percentage change of IOP in rabbits after 0 min administration (1%) of compound; assay type: functional; summary of the method: as §3
[32] = test system: Oryctolagus cuniculus; assay: Effect on IOP of rabbits 30 mins after administration (2.5%); assay type: functional; summary of the method: as §3
[33] = test system: Oryctolagus cuniculus; assay: Effect on IOP of rabbits 8 hr min after administration (2.5%); assay type: functional; summary of the method: as §3
[34] = test system: Oryctolagus cuniculus; assay: Concentration of propranolone oxime in aqueous humor of rabbit after 60 min administration of compound; N/A= no oxime can be present after administration of propranolone hydrochloride; assay type: functional, organism-based; conditions: Aqueous humor of eyeball; summary of the method: as §2
[35] = test system: Oryctolagus cuniculus; assay: Effect on IOP of rabbits 8 hr min after administration (1%); assay type: functional; summary of the method: as §3
[36] = test system: Oryctolagus cuniculus; assay: Concentration in cornea of rabbit after 30 min administration of compound; assay type: functional, organism-based; summary of the method: as §2
[37] = test system: Oryctolagus cuniculus; assay: Effect on IOP of rabbits 0 min after administration (1%); assay type: functional; summary of the method: as §3
[38] = test system: Oryctolagus cuniculus; assay: Effect on IOP of rabbits 30 mins after administration (1%); assay type: functional; summary of the method: as §3
[39] = test system: Oryctolagus cuniculus; assay: Effect on IOP of rabbits 60 min after administration (1%); assay type: functional; summary of the method: as §3
[40] = test system: Oryctolagus cuniculus; assay: Effect on IOP of rabbits 3h after administration (1%); assay type: functional; summary of the method: as §3
[41] = test system: Oryctolagus cuniculus; assay: Concentration of propranolone oxime in cornea of rabbit after 30 min administration of compound; N/A= no oxime can be present after administration of propranolone hydrochloride; assay type: functional, organism-based; summary of the method: as §2
[42] = test system: Oryctolagus cuniculus; assay: Percentage change of IOP in rabbits after 60 min administration (2.5%) of compound; assay type: functional; summary of the method: as §1
[43] = test system: Oryctolagus cuniculus; assay: Percentage change of IOP in rabbits after 4 hr administration (2.5%) of compound; assay type: functional; summary of the method: as §1
[44] = test system: Oryctolagus cuniculus; assay: Concentration of propranolone oxime in cornea of rabbit after 60 min administration of compound; N/A= no oxime can be present after administration of propranolone hydrochloride; assay type: functional, organism-based; summary of the method: as §2
[45] = test system: Oryctolagus cuniculus; assay: Concentration of propranolone oxime in iris-ciliary body of rabbit after 60 min administration of compound; N/A= no oxime can be present after administration of propranolone hydrochloride; assay type: functional, organism-based; summary of the method: as §2
[46] = test system: Oryctolagus cuniculus; assay: Effect on IOP of rabbits 2 hr after administration (2.5%); assay type: functional; summary of the method: as §3

**Q.** What does the source list for `CC(C)NCC(O)COc1cccc2ccccc12` (stereo unspecified) [PROPRANOLOL]?
**A.** Change [1]: -0.79%; Concentration [2]: inactive; IOP [3]: 29.1 mmHg; IOP [4]: 28.2 mmHg; Change [5]: -5.52%; IOP [6]: 25.6 mmHg; Concentration [7]: 8.1 µg/g; Change [8]: 0%; IOP [9]: 25.4 mmHg; Concentration [10]: inactive; Change [11]: >-9.1%; Change [12]: 1.18%; Concentration [13]: inactive; Concentration [14]: inactive; Concentration [15]: 14.5 µg/g; Change [16]: >8.66%; Concentration [17]: 0.3 µg/g; Change [18]: >-10.39%; Change [19]: 1.18%; IOP [20]: 25.4 mmHg; Change [21]: -8.44%; Change [22]: -11.04%; Change [23]: -1.95%; Concentration [24]: inactive; IOP [25]: 25.7 mmHg; Change [26]: -5.84%; IOP [27]: 29 mmHg; IOP [28]: 27.9 mmHg; Change [29]: 0%; Concentration [30]: 1.3 µg/g; Change [31]: 0%; IOP [32]: 27.6 mmHg; IOP [33]: 25.2 mmHg; Concentration [34]: inactive; IOP [35]: 30.2 mmHg; Concentration [36]: 47.1 µg/g; IOP [37]: 30.8 mmHg; IOP [38]: 29 mmHg; IOP [39]: 27.6 mmHg; IOP [40]: 27.4 mmHg; Concentration [41]: inactive; Change [42]: >9.84%; Change [43]: 0.79%; Concentration [44]: inactive; Concentration [45]: inactive; IOP [46]: 25.7 mmHg

Source: ChEMBL document CHEMBL1124215, “Improved delivery through biological membranes. 26. Design, synthesis, and pharmacological activity of a novel chemical delivery system for beta-adrenergic blocking agents” (1988)
